According to ChEMBL document CHEMBL4145651, “Kleinhospitine E and Cycloartane Triterpenoids from Kleinhovia hospita” (J Nat Prod, 2018):

Legend:
A549 = assay: Antiproliferative activity against human A549 cells after 72 hrs by SRB assay; assay type: functional, cell-based; conditions: A549, 72 h
MDA-MB-231 = assay: Antiproliferative activity against human MDA-MB-231 cells after 72 hrs by SRB assay; assay type: functional, cell-based; conditions: MDA-MB-231, 72 h
MCF7 = assay: Antiproliferative activity against human MCF7 cells after 72 hrs by SRB assay; assay type: functional, cell-based; conditions: MCF7, 72 h
KB = assay: Antiproliferative activity against human KB cells after 72 hrs by SRB assay; assay type: functional, cell-based
[1] = Antiproliferative activity against human KBVIN cells after 72 hrs by SRB assay; assay type: functional, cell-based
[2] = system: Human immunodeficiency virus 1; assay: Antiviral activity against HIV1 NL4-3 infected in human MT4 cells assessed as inhibition of viral replication after 3 days by luciferase reporter gene assay; assay type: functional, organism-based
Summary of the method: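 MT4 cells (1 × 10^5 cells/mL) infected with HIV-1 NL4-3 Nanoluc-sec reporter virus at 50 TCID50/well alongside a range of compound concentrations (multicycle replication). Supernatants harvested on day 3 post-infection and read for secreted luciferase (Nano-Glo).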

[3] = Selectivity index, ratio of CC50 for human MT4 cells to IC50 for HIV1 NL4-3 infected in human MT4 cells; assay type: toxicity, cell-based; conditions: read-out: Ratio CC50/IC50
Summary of the method: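 Selectivity index computed as CC50 (MT4 CytoTox-Glo, 3 days) divided by anti-HIV IC50 (NL4-3 Nanoluc-sec luciferase in MT4, day 3); SI below 5 regarded as no selective activity.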

[4] = Cytotoxicity against human MT4 cells assessed as reduction in cell viability after 3 days by cytoTox-Glo reagent based assay
[5] = Human immunodeficiency virus 1, NL4-3, MT4, 72 h, read-out: IC50

| IC50 (A549) [µM] | IC50 (MDA-MB-231) [µM] | IC50 (MCF7) [µM] | IC50 (KB) [µM] | IC50 ([2]; mt4) | IC50 [2, 5] [µM] | SMILES | IC50 [1] [µM] | selectivity ratio [3] | CC50 at 72 h [4] [µM] |
| --- | --- | --- | --- | --- | --- | --- | --- | --- | --- |
| 9.1 | > 10 | > 10 | > 10 | Not Active |  | CO[C@@H]1O[C@@]2(C=C(C)C(=O)O2)C[C@@H]1[C@H]1CC[C@@]2(C)[C@@H]3CC[C@H]4C(C)(C)C(=O)C=C[C@@]45C[C@@]35CC[C@]12C | 5.7 | < 5 |  |
| 9.4 | 10 | > 10 | 8 | Not Active |  | CC(=O)/C=C1/C=C([C@H]2CC[C@@]3(C)[C@@H]4CC[C@H]5C(C)(C)C(=O)C=C[C@@]56C[C@@]46CC[C@]23C)C(=O)N1 | 6.9 | < 5 |  |
| > 10 | > 10 | > 10 | > 10 |  | 0.8 | CC1=C[C@@]2(C[C@H]([C@H]3CC[C@@]4(C)[C@@H]5CC[C@H]6C(C)(C)C(=O)C=C[C@]67C[C@]57CC[C@]34C)CO2)OC1=O | > 10 | 5.8 | 4.6 |
| 8.9 | > 10 | 10 | > 10 |  |  | CO[C@H]1O[C@]2(C=C(C)C(=O)O2)C[C@@H]1[C@H]1CC[C@@]2(C)[C@@H]3CC[C@H]4C(C)(C)C(=O)C=C[C@@]45C[C@@]35CC[C@]12C | 6.1 |  |  |
| > 10 | > 10 | > 10 | > 10 | Not Active |  | CO[C@H]1O[C@@]2(C=C(C)C(=O)O2)C[C@@H]1[C@H]1CC[C@@]2(C)[C@@H]3CC[C@H]4C(C)(C)C(=O)C=C[C@@]45C[C@@]35CC[C@]12C | > 10 | < 5 |  |
| 8.2 | > 10 | > 10 | > 10 |  |  | CC1=C[C@@]2(C[C@H]([C@H]3CC[C@@]4(C)[C@@H]5CC[C@H]6C(C)(C)C(=O)C=C[C@@]67C[C@@]57CC[C@]34C)CO2)OC1=O | > 10 |  |  |
| > 10 | > 10 | > 10 | > 10 |  | 2.4 | CO[C@H]1O[C@]2(C=C(C)C(=O)O2)C[C@@H]1[C@H]1CC[C@@]2(C)[C@@H]3CC[C@H]4C(C)(C)C(=O)C=C[C@]45C[C@]35CC[C@]12C | > 10 | 5.3 | 12.6 |

The next lines start with the compound.

| SMILES | IC50 (A549) [µM] | IC50 (MDA-MB-231) [µM] | IC50 (MCF7) [µM] | IC50 (KB) [µM] | IC50 ([2]; mt4) | IC50 [2, 5] [µM] | IC50 [1] [µM] | selectivity ratio [3] | CC50 at 72 h [4] [µM] |
| --- | --- | --- | --- | --- | --- | --- | --- | --- | --- |
| CC1(C)CC[C@]2(C)CC=C3[C@]4(C)CC[C@H]5C(C)(C)C(=O)CC[C@]5(C)[C@H]4CC[C@@]3(C)[C@@H]2C1 [TARAXERONE] | > 10 | > 10 | > 10 | > 10 |  |  | > 10 |  |  |
| Cc1cn([C@H]2C[C@H](N=[N+]=[N-])[C@@H](CO)O2)c(=O)[nH]c1=O [ZIDOVUDINE] |  |  |  |  |  |  |  |  | > 3.74 |
| CC(C)=CC(=O)CC(C(=O)O)[C@H]1CC[C@@]2(C)[C@@H]3CC[C@H]4C(C)(C)C(=O)C=C[C@@]45C[C@@]35CC[C@]12C (some centres undefined) | > 10 | > 10 | > 10 | > 10 |  |  | > 10 |  |  |
| CC(=O)O[C@H]1C(=O)[C@@]2(C)[C@H]([C@H](OC(=O)c3ccccc3)[C@]3(O)C[C@H](OC(=O)[C@H](O)[C@@H](NC(=O)c4ccccc4)c4ccccc4)C(C)=C1C3(C)C)[C@]1(OC(C)=O)CO[C@@H]1C[C@@H]2O [PACLITAXEL] | 0.0063 | 0.0081 | 0.0112 |  |  |  | 2.79 |  |  |
| CC(C)=CC(=O)C[C@@H](C)[C@H]1CC[C@@]2(C)[C@@H]3CC[C@H]4C(C)(C)C(=O)C=C[C@@]45C[C@@]35CC[C@]12C | > 10 | > 10 | > 10 | > 10 |  |  | > 10 |  |  |
| CC(C)=CC(=O)C[C@@H](C)[C@H]1CC[C@@]2(C)[C@@H]3CC[C@H]4C(C)(C)C(=O)C=C[C@]45C[C@]35CC[C@]12C | > 10 | > 10 | > 10 | > 10 | Not Active |  | 8.4 | < 5 |  |
